{"source": "ChEMBL document CHEMBL2346581", "about": "“Increasing the efficiency of ligands for FK506-binding protein 51 by conformational control” (J Med Chem, 2013)", "key": {"[1]": {"target": "T1, Peptidyl-prolyl cis-trans isomerase FKBP5 (Homo sapiens, UniProt Q13451)", "T1 sequence (Q13451 whole entry)": "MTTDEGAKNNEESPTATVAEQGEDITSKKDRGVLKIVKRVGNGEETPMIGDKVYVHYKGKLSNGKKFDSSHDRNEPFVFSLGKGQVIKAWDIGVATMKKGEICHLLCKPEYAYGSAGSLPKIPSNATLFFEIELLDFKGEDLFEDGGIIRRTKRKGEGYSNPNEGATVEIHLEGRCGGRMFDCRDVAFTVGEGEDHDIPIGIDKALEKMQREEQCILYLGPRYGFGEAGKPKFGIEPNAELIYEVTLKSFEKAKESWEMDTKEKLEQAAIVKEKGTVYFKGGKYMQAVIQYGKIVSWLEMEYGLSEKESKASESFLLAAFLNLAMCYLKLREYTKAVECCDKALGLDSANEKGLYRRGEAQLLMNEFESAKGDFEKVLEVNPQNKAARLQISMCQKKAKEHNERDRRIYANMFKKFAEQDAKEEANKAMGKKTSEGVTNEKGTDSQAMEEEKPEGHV", "experiment": "Binding affinity to human FKBP51 by competitive fluorescence polarization assay", "method_in_brief": "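Competitive fluorescence polarization binding assay against the purified FK506-binding domain of human FKBP51, run per a previously described protocol. The read-out is K_i.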"}, "[2]": {"target": "T2, Peptidyl-prolyl cis-trans isomerase FKBP5 (Homo sapiens) (UniProt Q13451)", "T2 sequence (whole entry)": "T1 sequence (Q13451 whole entry)", "experiment": "Binding affinity to FKBP51 (unknown origin) assessed as increase in [3H]-dexamethasone binding to glucocorticoid receptor", "method_in_brief": "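Reconstituted glucocorticoid receptor (GR) hormone-binding assay. GR-containing lysates were supplemented with purified FKBP51 and incubated with ³H-dexamethasone across a range of compound concentrations. Free ³H-dexamethasone was removed with charcoal–dextran, and GR-bound ³H-dexamethasone was then measured as the read-out.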"}, "[3]": {"target": "T1, Peptidyl-prolyl cis-trans isomerase FKBP5", "experiment": "Binding affinity to human His-tagged FKBP51 FK1 domain (1 to 140) by isothermal titration calorimetric analysis"}, "[4]": {"target": "Peptidyl-prolyl cis-trans isomerase FKBP1A (Homo sapiens, UniProt P62942)", "sequence (P62942 whole entry)": "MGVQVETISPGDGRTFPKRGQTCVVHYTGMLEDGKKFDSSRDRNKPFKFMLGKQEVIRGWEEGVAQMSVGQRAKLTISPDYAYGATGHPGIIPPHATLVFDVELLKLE", "experiment": "Binding affinity to FKBP12 (unknown origin) by competitive fluorescence polarization assay"}}, "data": [{"smiles": "COc1ccc(OCCOC(=O)C2CCCCN2S(=O)(=O)c2ccc3[nH]c(=O)sc3c2)cc1OC", "note": "(stereo not given)", "values": [{"measurement": "Ki", "setting": "[1]", "value": 7.6, "unit": "µM"}, {"measurement": "Activity", "setting": "[2]", "value": "Dose-dependent effect"}, {"measurement": "Kd", "setting": "[3]", "value": 3.3, "unit": "µM"}]}, {"smiles": "COc1ccc(CC[C@@H](OC(=O)C2CCCCN2S(=O)(=O)c2cc(Cl)cc(Cl)c2)c2cccc(OCC(=O)O)c2)cc1OC", "note": "(stereo not given in full)", "values": [{"measurement": "Ki", "setting": "[1]", "value": 13.8, "unit": "µM"}]}, {"smiles": "COc1cc2c(c(OC)c1)[C@]1(C)C3CCC[C@@H](C(=O)N1CC2)N3S(=O)(=O)c1cc(Cl)cc(Cl)c1", "values": [{"measurement": "Ki", "setting": "[4]", "value": 870, "unit": "nM"}, {"measurement": "Ki", "setting": "[1]", "value": "> 100", "unit": "µM"}]}, {"smiles": "COc1ccc(OCCN2CCC3CCCC(C2=O)N3C(=O)C(=O)c2cc(OC)c(OC)c(OC)c2)cc1OC", "note": "(stereo not given)", "values": [{"measurement": "Ki", "setting": "[1]", "value": 23.7, "unit": "µM"}]}, {"smiles": "COc1ccc(CC[C@@H](OC(=O)C2CCCCN2S(=O)(=O)c2cc(Cl)c(O)c(Cl)c2)c2cccc(OCCN3CCOCC3)c2)cc1OC", "note": "(stereo not given in full)", "values": [{"measurement": "Ki", "setting": "[1]", "value": 0.2, "unit": "µM"}]}, {"smiles": "COc1ccc(OCCOC(=O)C2CCCCN2C(=O)C(=O)c2cc(OC)c(OC)c(OC)c2)cc1OC", "note": "(stereo not given)", "values": [{"measurement": "Ki", "setting": "[1]", "value": "> 100", "unit": "µM"}]}, {"smiles": "COc1ccc(OCCN2CCC3CCCC(C2=O)N3S(=O)(=O)c2cc(Cl)cc(Cl)c2)cc1OC", "note": "(stereo not given)", "values": [{"measurement": "Ki", "setting": "[1]", "value": 8.8, "unit": "µM"}]}, {"smiles": "COc1cc2c(c(OC)c1)[C@]1(C)C3CCC[C@@H](C(=O)N1CC2)N3C(=O)C(=O)[C@]1(C)CCCC[C@H]1C", "values": [{"measurement": "Ki", "setting": "[4]", "value": 2800, "unit": "nM"}, {"measurement": "Ki", "setting": "[1]", "value": "> 100", "unit": "µM"}]}, {"smiles": "C=CC[C@@H]1/C=C(\\C)C[C@H](C)C[C@H](OC)[C@H]2O[C@@](O)(C(=O)C(=O)N3CCCC[C@H]3C(=O)O[C@H](/C(C)=C/[C@@H]3CC[C@@H](O)[C@H](OC)C3)[C@H](C)[C@@H](O)CC1=O)[C@H](C)C[C@@H]2OC", "note": "[TACROLIMUS ANHYDROUS]", "values": [{"measurement": "Ki", "setting": "[1]", "value": 0.08, "unit": "µM"}]}, {"smiles": "CCN1CC2CCCC(C1=O)N2C(=O)C(=O)c1cc(OC)c(OC)c(OC)c1", "note": "(stereo not given)", "values": [{"measurement": "Ki", "setting": "[1]", "value": "> 100", "unit": "µM"}]}, {"smiles": "CCOC(=O)C1CCCCN1S(=O)(=O)c1ccc2[nH]c(=O)sc2c1", "note": "(stereo not given)", "values": [{"measurement": "Ki", "setting": "[1]", "value": "> 100", "unit": "µM"}]}, {"smiles": "COc1ccc(OCCN2CC3CCCC(C2=O)N3S(=O)(=O)c2ccc3[nH]c(=O)sc3c2)cc1OC", "note": "(stereo not given)", "values": [{"measurement": "Activity", "setting": "[2]", "value": "Dose-dependent effect"}, {"measurement": "Kd", "setting": "[3]", "value": 10.5, "unit": "µM"}]}, {"smiles": "COc1ccc(OCCN2CC3CCCC(C2=O)N3S(=O)(=O)c2cc(Cl)cc(Cl)c2)cc1OC", "note": "(stereo not given)", "values": [{"measurement": "Ki", "setting": "[1]", "value": 1.2, "unit": "µM"}]}, {"smiles": "COc1ccc(OCCOC(=O)C2CCCCN2S(=O)(=O)c2cc(Cl)cc(Cl)c2)cc1OC", "note": "(stereo not given)", "values": [{"measurement": "Ki", "setting": "[1]", "value": "> 100", "unit": "µM"}]}, {"smiles": "COc1ccc(OCCN2CCC3CCCC(C2=O)N3S(=O)(=O)c2ccc3[nH]c(=O)sc3c2)cc1OC", "note": "(stereo not given)", "values": [{"measurement": "Activity", "setting": "[2]", "value": "Dose-dependent effect"}, {"measurement": "Kd", "setting": "[3]", "value": 0.36, "unit": "µM"}]}, {"smiles": "CO[C@H]1C[C@@H]2CC[C@@H](C)[C@@](O)(O2)C(=O)C(=O)N2CCCC[C@H]2C(=O)O[C@H]([C@H](C)C[C@@H]2CC[C@@H](O)[C@H](OC)C2)CC(=O)[C@H](C)/C=C(\\C)[C@@H](O)[C@@H](OC)C(=O)[C@H](C)C[C@H](C)/C=C/C=C/C=C/1C", "note": "[SIROLIMUS]", "values": [{"measurement": "Ki", "setting": "[1]", "value": 0.003, "unit": "µM"}]}, {"smiles": "COc1cc2c(c(OC)c1)[C@]1(C)C3CCC[C@@H](C(=O)N1CC2)N3S(=O)(=O)c1cc(Cl)c(O)c(Cl)c1", "values": [{"measurement": "Ki", "setting": "[4]", "value": 2100, "unit": "nM"}, {"measurement": "Ki", "setting": "[1]", "value": "> 100", "unit": "µM"}]}, {"smiles": "COc1ccc(OCCOC(=O)C2CCCCN2S(=O)(=O)c2ccc3ncsc3c2)cc1OC", "note": "(stereo not given)", "values": [{"measurement": "Ki", "setting": "[1]", "value": "> 100", "unit": "µM"}]}, {"smiles": "COc1cc2c(c(OC)c1)[C@]1(C)C3CCC[C@@H](C(=O)N1CC2)N3C(=O)C(=O)c1cc(OC)c(OC)c(OC)c1", "values": [{"measurement": "Ki", "setting": "[4]", "value": 500, "unit": "nM"}, {"measurement": "Ki", "setting": "[1]", "value": 18.1, "unit": "µM"}]}, {"smiles": "CCC(C)(C)C(=O)C(=O)N1CCCCC1C(=O)O[C@H](CCc1ccc(OC)c(OC)c1)c1cccc(OCC(=O)O)c1", "note": "(stereo not given in full)", "values": [{"measurement": "Ki", "setting": "[1]", "value": 2.7, "unit": "µM"}]}, {"smiles": "CCC(C)(C)C(=O)C(=O)N1C2CCC[C@H]1C(=O)N1CCc3cc(OC)cc(OC)c3[C@]21C", "values": [{"measurement": "Ki", "setting": "[4]", "value": 27700, "unit": "nM"}, {"measurement": "Ki", "setting": "[1]", "value": "> 100", "unit": "µM"}]}]}
